From ChEMBL document CHEMBL5653631, “A Potent and Selective ULK1 Inhibitor Suppresses Autophagy and Sensitizes Cancer Cells to Nutrient Stress” (iScience, 2018)

How the values were obtained:
[1] = biological target: T1, Inhibitor of nuclear factor kappa-B kinase subunit alpha (Homo sapiens) (UniProt O15111); test: Inhibition of human recombinant IKKa at 40 nM related to control ULK1
T1 sequence (whole entry): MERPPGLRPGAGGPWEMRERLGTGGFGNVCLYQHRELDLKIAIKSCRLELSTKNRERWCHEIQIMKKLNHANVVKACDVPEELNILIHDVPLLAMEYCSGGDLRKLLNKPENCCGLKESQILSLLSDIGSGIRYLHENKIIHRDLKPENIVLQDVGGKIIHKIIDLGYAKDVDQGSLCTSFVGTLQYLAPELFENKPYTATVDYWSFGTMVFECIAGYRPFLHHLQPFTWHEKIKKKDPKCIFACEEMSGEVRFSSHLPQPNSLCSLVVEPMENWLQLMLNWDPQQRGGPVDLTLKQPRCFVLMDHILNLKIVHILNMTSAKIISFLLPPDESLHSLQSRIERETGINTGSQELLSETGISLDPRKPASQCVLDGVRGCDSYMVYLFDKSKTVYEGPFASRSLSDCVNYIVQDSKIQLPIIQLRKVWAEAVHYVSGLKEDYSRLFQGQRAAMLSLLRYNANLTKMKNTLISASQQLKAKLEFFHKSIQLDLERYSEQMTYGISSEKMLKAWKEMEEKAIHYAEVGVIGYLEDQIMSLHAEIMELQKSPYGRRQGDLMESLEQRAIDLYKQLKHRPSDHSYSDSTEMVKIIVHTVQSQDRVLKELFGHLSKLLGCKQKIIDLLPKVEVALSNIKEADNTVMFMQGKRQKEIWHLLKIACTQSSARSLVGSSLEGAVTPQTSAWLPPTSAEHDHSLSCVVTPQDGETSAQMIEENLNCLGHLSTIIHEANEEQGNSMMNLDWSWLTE

[2] = biological target: Ephrin type-A receptor 2 (Homo sapiens) (UniProt P29317); test: Inhibition of human recombinant EphA2 at 15 nM in presence of ATP by radiometric assay relative to control
[3] = biological target: Cyclin-dependent kinase 6 (Homo sapiens) (UniProt Q00534); test: Inhibition of human recombinant CDK6 at 15 nM related to control ULK1
[4] = biological target: T2, Dual specificity tyrosine-phosphorylation-regulated kinase 3 (Homo sapiens) (UniProt O43781); test: Inhibition of human recombinant DYRK3 at 500 nM related to control ULK1
T2 sequence (whole entry): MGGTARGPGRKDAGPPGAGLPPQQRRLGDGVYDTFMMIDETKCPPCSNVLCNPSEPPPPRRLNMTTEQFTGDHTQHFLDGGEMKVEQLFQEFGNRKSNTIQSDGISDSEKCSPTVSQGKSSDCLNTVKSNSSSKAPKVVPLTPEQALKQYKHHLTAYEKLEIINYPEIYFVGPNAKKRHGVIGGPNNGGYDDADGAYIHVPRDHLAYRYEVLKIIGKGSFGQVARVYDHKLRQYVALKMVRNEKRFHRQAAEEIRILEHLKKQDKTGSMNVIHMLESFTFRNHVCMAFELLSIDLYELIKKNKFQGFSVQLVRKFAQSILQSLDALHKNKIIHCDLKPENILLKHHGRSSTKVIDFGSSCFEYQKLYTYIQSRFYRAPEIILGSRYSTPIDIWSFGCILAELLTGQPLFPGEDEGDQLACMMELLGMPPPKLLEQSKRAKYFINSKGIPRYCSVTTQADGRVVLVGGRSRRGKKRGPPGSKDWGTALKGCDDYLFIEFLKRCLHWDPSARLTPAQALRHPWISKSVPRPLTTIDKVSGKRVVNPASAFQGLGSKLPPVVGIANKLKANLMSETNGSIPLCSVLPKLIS

[5] = biological target: Insulin-like growth factor 1 receptor (Homo sapiens) (UniProt P08069); test: Inhibition of human recombinant IGF1R at 500 nM in presence of ATP by radiometric assay relative to control
[6] = biological target: T3, Serine/threonine-protein kinase Nek2 (Homo sapiens) (UniProt P51955); test: Inhibition of human recombinant NEK2 at 500 nM in presence of ATP by radiometric assay relative to control
T3 sequence (whole entry): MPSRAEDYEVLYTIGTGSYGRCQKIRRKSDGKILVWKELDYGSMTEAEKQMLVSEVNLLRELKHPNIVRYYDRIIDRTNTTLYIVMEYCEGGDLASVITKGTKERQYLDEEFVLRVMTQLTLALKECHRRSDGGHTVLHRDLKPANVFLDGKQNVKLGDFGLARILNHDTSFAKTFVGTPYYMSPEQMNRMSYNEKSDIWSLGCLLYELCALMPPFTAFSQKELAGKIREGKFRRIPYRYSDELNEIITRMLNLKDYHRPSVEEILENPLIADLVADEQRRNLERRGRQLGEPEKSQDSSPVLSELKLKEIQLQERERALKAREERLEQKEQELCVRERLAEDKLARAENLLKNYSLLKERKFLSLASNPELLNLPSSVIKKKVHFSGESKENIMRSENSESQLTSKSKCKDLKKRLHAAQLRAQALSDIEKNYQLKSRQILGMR

[7] = biological target: MAP kinase-activated protein kinase 3 (Homo sapiens) (UniProt Q16644); test: Inhibition of human recombinant MAPKAPK3 at 500 nM related to control ULK1
[8] = biological target: Protein kinase C beta type (Homo sapiens) (UniProt P05771); test: Inhibition of human recombinant PKCb at 500 nM in presence of ATP by radiometric assay relative to control
[9] = biological target: T4, Activin receptor type-1B (Homo sapiens) (UniProt P36896); test: Inhibition of human recombinant ALK4 at 500 nM in presence of ATP by radiometric assay relative to control
T4 sequence (whole entry): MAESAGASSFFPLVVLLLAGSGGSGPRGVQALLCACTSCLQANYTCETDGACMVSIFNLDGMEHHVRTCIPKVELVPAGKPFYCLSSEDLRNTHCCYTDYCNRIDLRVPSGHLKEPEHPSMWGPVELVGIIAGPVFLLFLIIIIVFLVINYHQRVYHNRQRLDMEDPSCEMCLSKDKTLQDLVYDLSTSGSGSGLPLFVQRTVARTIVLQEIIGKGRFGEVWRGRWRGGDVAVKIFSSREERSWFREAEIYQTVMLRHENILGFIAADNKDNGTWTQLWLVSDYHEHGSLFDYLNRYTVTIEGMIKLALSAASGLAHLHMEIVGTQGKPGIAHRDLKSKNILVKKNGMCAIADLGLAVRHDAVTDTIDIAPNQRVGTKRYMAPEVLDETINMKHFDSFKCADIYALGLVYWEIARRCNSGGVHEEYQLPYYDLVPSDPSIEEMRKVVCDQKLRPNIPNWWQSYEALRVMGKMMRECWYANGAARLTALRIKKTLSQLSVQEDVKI
How it was run: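 Panel of 327 recombinant human kinases, each assayed in vitro by radiometric activity assay in duplicate at a single inhibitor concentration per compound, chosen with reference to its ULK1 inhibition. Activity remaining was expressed as percent of vehicle control, and percent inhibition was calculated as 100 minus percent activity remaining.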

[10] = biological target: Fibroblast growth factor receptor 2 (Homo sapiens) (UniProt P21802); test: Inhibition of human recombinant FGFR2 at 500 nM in presence of ATP by radiometric assay relative to control
Fibroblast growth factor receptor 2 (Homo sapiens), sequence (P21802 22-821 limits assumed): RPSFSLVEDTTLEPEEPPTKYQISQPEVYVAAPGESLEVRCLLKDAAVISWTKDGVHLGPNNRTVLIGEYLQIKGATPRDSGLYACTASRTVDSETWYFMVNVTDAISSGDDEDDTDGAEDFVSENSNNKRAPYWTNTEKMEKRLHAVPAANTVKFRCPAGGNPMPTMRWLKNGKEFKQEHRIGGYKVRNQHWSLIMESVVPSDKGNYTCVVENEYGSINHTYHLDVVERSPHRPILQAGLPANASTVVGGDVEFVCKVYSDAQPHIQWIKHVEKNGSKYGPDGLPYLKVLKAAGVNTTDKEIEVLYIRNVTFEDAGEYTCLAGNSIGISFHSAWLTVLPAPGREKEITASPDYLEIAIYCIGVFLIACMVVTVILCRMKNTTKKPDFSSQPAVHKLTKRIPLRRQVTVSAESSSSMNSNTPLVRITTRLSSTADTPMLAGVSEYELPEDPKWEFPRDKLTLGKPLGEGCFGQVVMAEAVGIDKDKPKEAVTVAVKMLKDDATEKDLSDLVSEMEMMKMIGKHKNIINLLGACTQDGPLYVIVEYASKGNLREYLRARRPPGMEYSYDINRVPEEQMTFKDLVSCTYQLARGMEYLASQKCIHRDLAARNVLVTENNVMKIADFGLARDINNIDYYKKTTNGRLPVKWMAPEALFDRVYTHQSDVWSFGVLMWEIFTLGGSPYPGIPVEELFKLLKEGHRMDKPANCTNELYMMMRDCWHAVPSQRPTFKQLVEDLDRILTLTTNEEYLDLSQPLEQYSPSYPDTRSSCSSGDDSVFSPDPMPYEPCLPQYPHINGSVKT

Ephrin type-A receptor 2 (Homo sapiens), sequence (P29317 whole entry): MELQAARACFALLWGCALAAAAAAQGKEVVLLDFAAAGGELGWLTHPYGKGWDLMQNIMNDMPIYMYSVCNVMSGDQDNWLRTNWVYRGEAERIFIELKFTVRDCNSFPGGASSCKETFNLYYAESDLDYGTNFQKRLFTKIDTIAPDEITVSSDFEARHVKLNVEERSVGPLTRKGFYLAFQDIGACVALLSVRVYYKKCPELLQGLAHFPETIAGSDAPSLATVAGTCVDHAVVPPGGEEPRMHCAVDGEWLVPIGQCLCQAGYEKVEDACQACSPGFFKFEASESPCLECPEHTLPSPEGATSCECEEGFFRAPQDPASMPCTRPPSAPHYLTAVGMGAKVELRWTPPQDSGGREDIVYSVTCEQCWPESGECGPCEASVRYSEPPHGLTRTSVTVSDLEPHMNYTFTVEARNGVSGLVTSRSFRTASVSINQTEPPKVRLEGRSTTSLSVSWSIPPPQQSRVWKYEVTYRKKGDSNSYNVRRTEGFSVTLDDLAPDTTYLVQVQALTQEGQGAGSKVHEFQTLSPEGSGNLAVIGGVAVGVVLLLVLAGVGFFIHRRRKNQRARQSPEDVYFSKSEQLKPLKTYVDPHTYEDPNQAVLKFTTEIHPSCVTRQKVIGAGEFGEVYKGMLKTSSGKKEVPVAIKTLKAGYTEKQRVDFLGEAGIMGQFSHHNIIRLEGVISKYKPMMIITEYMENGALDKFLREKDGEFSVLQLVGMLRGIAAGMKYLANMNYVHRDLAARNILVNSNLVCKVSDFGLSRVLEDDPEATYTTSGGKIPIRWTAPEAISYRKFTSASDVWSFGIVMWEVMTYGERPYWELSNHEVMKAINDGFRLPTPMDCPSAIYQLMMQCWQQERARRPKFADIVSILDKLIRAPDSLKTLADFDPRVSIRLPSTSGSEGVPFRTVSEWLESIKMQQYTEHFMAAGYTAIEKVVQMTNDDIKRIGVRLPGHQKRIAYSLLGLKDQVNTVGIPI
Protein kinase C beta type (Homo sapiens), sequence (P05771 2-671 limits assumed): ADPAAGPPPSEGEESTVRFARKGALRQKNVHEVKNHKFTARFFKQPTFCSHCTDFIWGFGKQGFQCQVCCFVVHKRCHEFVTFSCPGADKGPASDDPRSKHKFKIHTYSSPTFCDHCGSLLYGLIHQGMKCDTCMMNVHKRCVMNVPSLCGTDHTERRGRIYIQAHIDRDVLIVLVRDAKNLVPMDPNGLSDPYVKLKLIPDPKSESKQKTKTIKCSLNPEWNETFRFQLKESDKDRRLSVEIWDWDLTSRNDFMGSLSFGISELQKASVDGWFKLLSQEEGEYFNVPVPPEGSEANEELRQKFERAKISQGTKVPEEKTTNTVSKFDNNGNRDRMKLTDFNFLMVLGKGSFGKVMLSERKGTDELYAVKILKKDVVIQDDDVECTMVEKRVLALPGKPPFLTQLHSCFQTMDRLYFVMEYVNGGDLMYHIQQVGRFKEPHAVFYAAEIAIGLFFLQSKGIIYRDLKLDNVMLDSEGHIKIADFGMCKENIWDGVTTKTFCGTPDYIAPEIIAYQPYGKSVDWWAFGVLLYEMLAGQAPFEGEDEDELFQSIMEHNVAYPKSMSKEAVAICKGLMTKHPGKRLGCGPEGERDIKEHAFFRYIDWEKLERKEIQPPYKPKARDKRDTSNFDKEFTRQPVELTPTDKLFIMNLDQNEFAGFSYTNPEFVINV
Cyclin-dependent kinase 6 (Homo sapiens), sequence (Q00534 whole entry): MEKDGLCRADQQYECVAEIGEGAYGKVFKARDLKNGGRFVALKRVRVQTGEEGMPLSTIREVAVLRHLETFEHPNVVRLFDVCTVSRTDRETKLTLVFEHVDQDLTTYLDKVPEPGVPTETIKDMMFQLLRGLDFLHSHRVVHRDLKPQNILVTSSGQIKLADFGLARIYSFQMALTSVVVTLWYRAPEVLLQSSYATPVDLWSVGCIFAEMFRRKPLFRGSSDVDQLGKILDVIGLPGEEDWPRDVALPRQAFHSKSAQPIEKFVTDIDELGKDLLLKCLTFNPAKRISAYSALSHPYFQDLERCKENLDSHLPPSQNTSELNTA
MAP kinase-activated protein kinase 3 (Homo sapiens), sequence (Q16644 whole entry, looked up): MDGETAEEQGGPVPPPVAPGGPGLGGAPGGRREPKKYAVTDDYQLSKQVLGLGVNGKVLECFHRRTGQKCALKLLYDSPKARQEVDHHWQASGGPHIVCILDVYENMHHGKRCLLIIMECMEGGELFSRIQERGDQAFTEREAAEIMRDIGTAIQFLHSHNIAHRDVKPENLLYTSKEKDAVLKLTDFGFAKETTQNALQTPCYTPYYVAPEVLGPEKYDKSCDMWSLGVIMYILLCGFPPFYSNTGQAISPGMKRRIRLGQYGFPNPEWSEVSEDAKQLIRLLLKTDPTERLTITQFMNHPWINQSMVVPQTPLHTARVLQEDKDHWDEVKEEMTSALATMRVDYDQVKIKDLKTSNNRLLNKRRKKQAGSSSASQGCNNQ
Insulin-like growth factor 1 receptor (Homo sapiens), sequence (P08069 31-736 limits assumed): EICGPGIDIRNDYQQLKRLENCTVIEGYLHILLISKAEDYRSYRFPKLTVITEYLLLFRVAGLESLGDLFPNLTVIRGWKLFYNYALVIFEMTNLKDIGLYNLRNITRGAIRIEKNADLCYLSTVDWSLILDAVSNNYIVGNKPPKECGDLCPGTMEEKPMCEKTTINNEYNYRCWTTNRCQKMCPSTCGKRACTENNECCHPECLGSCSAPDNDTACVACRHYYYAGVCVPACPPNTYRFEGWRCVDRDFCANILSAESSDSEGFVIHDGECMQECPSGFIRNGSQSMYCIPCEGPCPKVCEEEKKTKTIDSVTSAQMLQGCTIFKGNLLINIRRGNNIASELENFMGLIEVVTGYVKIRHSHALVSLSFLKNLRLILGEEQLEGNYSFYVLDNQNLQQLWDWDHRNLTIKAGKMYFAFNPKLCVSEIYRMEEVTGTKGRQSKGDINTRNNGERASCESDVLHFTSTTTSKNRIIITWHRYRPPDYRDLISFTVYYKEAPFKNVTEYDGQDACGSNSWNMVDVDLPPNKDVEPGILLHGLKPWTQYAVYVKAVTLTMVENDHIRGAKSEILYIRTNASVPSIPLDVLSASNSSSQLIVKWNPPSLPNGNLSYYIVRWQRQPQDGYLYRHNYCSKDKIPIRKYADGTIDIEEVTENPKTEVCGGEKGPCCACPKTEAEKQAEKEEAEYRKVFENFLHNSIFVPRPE
Insulin-like growth factor 1 receptor (Homo sapiens), sequence (P08069 741-1367 limits assumed): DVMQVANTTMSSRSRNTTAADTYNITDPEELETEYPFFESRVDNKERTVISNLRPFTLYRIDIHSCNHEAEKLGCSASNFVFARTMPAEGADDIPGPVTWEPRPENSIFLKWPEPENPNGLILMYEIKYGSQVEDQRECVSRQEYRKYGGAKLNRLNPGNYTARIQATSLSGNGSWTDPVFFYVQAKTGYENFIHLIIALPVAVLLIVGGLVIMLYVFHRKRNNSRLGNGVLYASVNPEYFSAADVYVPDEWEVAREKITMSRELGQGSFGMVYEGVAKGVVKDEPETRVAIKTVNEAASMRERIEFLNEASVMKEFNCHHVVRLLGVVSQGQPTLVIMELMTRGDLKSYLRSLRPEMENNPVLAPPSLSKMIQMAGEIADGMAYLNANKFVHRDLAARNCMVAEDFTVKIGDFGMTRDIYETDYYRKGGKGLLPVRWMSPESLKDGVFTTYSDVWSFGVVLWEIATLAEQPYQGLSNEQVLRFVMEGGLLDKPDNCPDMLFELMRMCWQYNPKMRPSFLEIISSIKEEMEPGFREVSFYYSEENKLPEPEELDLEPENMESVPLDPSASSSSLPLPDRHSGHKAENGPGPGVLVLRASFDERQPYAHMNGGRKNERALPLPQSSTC

`O=C(N[C@@H](C1CC1)C(F)(F)F)c1cc(-c2cnn3cc(-c4ccc(F)cc4)cnc23)cs1` was tested, and the fold change (FC) [1] was 0.
With `CC(C)[C@H](NC(=O)c1cc(-c2cnn3cc(-c4ccc(OCCN5CCCCC5)cc4)cnc23)cs1)C(F)(F)F` the inhibition [2] was 0% and the fold change (FC) [3] was 0.09.
`CNC(=O)c1ccccc1Oc1nc(Nc2cc(OC)c(OC)c(OC)c2)ncc1Br` was tested, and the fold change (FC) [4] was 0, the inhibition [5] was 3% and the inhibition [6] was 0%. It also gave a fold change (FC) [7] of 0, an inhibition [8] of 7% and an inhibition [9] of 15%. The inhibition [10] was 21%.
